Assay results as given in paper PMC3180826 (ACS chemical neuroscience, 2010).
Numbering of substitutions follows the chain as printed.

Assays:
rM1 Y381A = biological target: T1, rM1 Y381A (Rattus norvegicus, UniProt P08482, Y381A); assay: Calcium mobilization in rM1 Y381A; type: cell-based
T1 sequence (P08482 1-460 Y381A): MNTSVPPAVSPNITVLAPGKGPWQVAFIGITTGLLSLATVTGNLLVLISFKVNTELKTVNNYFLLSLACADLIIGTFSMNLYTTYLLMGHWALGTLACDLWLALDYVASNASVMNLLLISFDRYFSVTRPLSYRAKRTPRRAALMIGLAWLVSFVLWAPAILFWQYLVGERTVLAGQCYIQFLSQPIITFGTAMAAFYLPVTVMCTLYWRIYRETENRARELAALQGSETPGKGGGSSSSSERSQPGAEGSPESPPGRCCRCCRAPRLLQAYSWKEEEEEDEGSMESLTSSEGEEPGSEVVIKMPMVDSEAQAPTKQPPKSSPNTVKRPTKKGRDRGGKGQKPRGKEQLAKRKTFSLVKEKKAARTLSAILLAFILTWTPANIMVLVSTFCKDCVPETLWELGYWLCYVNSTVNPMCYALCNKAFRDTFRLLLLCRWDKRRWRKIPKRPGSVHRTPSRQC

hM5 = biological target: T2, hM5 (Homo sapiens, UniProt P08912); assay: Calcium mobilization assay, agonist mode, M5; type: cell-based; conditions: up to 30 μM
T2 sequence (P08912 1-532): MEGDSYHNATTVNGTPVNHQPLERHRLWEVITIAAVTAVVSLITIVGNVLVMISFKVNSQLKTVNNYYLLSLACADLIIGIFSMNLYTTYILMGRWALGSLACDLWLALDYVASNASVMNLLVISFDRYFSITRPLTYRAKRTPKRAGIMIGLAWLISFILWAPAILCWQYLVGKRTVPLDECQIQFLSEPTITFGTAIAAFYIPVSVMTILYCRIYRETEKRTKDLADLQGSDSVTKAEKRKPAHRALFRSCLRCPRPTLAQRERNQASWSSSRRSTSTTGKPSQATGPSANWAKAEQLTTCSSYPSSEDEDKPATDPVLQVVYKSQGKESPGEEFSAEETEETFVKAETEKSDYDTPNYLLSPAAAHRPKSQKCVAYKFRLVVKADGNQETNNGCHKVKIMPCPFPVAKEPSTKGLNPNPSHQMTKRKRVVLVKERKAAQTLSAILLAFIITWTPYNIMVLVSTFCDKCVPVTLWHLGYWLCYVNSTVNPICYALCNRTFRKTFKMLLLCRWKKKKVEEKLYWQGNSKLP
Method in brief: (§1)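 CHO-K1 cells stably expressing hM2/Gqi5 or rM4/Gqi5 (6 × 10^4 cells/well), or hM3 or hM5 (5 × 10^4 cells/well), were cultured overnight at 37 °C in 5% CO2. Cells were loaded with 2 μM Fluo-4 AM for 1 h at 37 °C in HBSS with 20 mM HEPES and 2.5 mM probenecid, pH 7.4. Eight-point test compound concentration series were added at 19 s of a 130 s read. Calcium flux was read as fluorescence fold over basal.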

rM1 E397D = biological target: T3, rM1 E397D (Rattus norvegicus, UniProt P08482, E397D); assay: Calcium mobilization, rM1 E397D mutant CHO-K1 cells; type: cell-based; conditions: compared with wt rM1
T3 sequence (P08482 1-460 E397D): T1 sequence (P08482 1-460 Y381A) with A381Y, E397D
Method in brief: (§2)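 CHO-K1 cells were transiently transfected overnight at 37 °C with 10 μg of mutant rat M1 cDNA in pcDNA3.1+ using Fugene 6, then plated for the calcium assay. They were loaded with 2 μM Fluo-4 AM for 1 h at 37 °C in HEPES/probenecid-buffered HBSS, pH 7.4. Test compound dose–response series were added at 19 s. Calcium mobilization was measured as fluorescence increase over basal.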

M3 = M3 (Homo sapiens, UniProt P20309); assay: [3H]-NMS competition binding, M3 CHO membranes; conditions: concentrations well above those required to fully activate M1
M3, sequence (P20309 whole entry): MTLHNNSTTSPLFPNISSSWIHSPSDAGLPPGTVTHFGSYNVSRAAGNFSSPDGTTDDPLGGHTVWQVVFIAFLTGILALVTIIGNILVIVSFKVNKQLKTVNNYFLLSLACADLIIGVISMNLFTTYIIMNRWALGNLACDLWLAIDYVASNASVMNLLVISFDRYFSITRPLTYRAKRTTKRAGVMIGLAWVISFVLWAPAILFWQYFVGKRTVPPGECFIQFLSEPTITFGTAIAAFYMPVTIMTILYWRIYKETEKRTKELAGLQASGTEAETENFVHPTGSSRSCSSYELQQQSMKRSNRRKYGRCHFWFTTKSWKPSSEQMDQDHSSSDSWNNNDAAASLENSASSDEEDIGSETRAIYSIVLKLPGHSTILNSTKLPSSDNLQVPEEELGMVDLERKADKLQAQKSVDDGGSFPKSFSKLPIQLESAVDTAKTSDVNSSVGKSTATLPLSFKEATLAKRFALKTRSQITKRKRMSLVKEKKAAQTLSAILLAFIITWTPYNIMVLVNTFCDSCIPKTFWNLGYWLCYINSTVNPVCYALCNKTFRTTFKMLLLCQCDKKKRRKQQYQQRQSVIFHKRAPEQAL

rM1 K392D = biological target: T4, rM1 K392D (Rattus norvegicus, UniProt P08482, K392D); assay: Calcium mobilization, rM1 K392D mutant CHO-K1 cells; type: cell-based; conditions: compared with wt rM1
T4 sequence (P08482 1-460 K392D): T1 sequence (P08482 1-460 Y381A) with A381Y, K392D
Method in brief: as §2

hM2 = biological target: T5, hM2 (Homo sapiens, UniProt P08172); assay: Calcium mobilization assay, agonist mode, M2; type: cell-based; conditions: up to 30 μM
T5 sequence (P08172 1-466): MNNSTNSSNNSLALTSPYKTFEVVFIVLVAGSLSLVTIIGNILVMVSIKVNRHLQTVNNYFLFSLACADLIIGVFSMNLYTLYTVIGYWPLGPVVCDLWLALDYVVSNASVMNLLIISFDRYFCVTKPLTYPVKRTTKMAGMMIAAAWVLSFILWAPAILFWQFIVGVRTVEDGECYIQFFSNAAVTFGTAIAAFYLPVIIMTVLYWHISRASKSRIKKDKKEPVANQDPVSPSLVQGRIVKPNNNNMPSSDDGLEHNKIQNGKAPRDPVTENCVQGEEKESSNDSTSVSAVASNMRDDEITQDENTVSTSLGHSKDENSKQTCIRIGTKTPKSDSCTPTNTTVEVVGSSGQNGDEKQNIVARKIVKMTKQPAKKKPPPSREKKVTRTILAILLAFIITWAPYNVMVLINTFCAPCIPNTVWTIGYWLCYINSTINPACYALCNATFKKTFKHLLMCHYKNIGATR
Method in brief: as §1

Structure (SMILES): CCOC(=O)N1CCC(NCCNC(=O)c2ccccc2)CC1 [VU0184670, ethyl 4-(2-benzamidoethylamino)piperidine-1-carboxylate]
- EC50 (rM1 Y381A): 304 ± 156 nM
- potency at M1 Y381A compared with WT M1 (rM1 Y381A; M1Y381A CHO cells vs WT M1 CHO cells): potencies similar to those observed in WT M1 CHO cells
- rM1 Y381A AChmax (maximal efficacy) (rM1 Y381A; rM1 Y381A cells): 63.25 % max
- agonist activity at M5 (hM5): no activity
- functional potency at E397D mutant (rM1 E397D): Not much potency appeared to be lost
- reduction of [3H]-NMS binding to M3 (M3): did not reduce
- functional activity at K392D mutant (rM1 K392D): comparable results to wt rM1
- agonist activity at M2 (hM2): no activity
